From ChEMBL document CHEMBL5154735, “Interaction of A3 adenosine receptor ligands with the human multidrug transporter ABCG2” (Eur J Med Chem, 2022)

Tests used:
ABCG2 [1] = target: T1, ABCG2 (Homo sapiens, UniProt Q9UNQ0); assay: Effect on human ABCG2 transporter preincubated for 2 mins followed by ATP addition assessed as basal ATPase activity at 2.5 uM and measured after 20 mins by colorimetric assay relative to control; conditions: read-out: Activity
T1 sequence (Q9UNQ0 whole entry): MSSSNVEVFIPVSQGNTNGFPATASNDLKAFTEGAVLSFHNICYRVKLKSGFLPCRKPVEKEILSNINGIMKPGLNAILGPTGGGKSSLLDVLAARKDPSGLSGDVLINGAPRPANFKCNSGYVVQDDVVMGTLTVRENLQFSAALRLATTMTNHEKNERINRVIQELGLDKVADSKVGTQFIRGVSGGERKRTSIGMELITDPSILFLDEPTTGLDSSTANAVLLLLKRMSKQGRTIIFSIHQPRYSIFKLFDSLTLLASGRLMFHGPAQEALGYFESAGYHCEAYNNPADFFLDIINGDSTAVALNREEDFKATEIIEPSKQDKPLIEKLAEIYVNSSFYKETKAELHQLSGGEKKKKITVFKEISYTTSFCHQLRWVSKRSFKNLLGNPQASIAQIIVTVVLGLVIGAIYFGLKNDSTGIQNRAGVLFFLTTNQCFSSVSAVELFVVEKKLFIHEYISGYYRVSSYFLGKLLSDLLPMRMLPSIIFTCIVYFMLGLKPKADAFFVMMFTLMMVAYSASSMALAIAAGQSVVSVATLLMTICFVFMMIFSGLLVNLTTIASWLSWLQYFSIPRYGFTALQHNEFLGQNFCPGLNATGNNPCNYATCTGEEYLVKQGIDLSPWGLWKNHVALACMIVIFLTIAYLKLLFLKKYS
How it was run: (§1)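 Total membrane vesicles from High-Five insect cells expressing human ABCG2 (hypotonic lysis, differential centrifugation), 10 μg protein/tube, in MES-Tris pH 6.8 buffer with KCl, MgCl2, NaN3, EGTA, ouabain, DTT. Compound in DMSO added ± sodium orthovanadate (0.3 mM), DMSO control. Preincubated 2 min at 37°C, then 5 mM ATP, 20 min. SDS stop, Pi measured colorimetrically. Three independent experiments in duplicate, mean ± SE.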

ABCG2 [2] = target: T1, ABCG2; assay: Inhibition of human ABCG2-mediated ATPase activity preincubated for 2 mins followed by ATP addition at 10 uM and measured after 20 mins by colorimetric assay relative to control; how it was run: as §1
ABCG2 [3] = target: T1, ABCG2; assay: Activation of human ABCG2-mediated ATPase activity preincubated for 2 mins followed by ATP addition at 2.5 M and measured after 20 mins by colorimetric assay relative to control; parameters: dose or concentration left out as unconfirmed; conditions: read-out: Activity; how it was run: as §1
ABCG2 [4] = target: T1, ABCG2; assay: Activation of human ABCG2-mediated ATPase activity preincubated for 2 mins followed by ATP addition at 10 M and measured after 20 mins by colorimetric assay relative to control; parameters: dose or concentration left out as unconfirmed; conditions: read-out: Activity; how it was run: as §1
ABCG2 [5] = target: T1, ABCG2; assay: Effect on human ABCG2 transporter preincubated for 2 mins followed by ATP addition assessed as basal ATPase activity at 10 uM and measured after 20 mins by colorimetric assay relative to control; conditions: read-out: Activity; how it was run: as §1
ABCG2 [6] = target: T1, ABCG2; assay: Activation of human ABCG2-mediated ATPase activity preincubated for 2 mins followed by ATP addition at 100 nM and measured after 20 mins by colorimetric assay relative to control; conditions: read-out: Activity; how it was run: as §1
Adenosine receptor A3 = target: T2, Adenosine receptor A3 (Homo sapiens, UniProt P0DMS8); assay: Binding affinity towards human adenosine A3 receptor
T2 sequence (P0DMS8 whole entry): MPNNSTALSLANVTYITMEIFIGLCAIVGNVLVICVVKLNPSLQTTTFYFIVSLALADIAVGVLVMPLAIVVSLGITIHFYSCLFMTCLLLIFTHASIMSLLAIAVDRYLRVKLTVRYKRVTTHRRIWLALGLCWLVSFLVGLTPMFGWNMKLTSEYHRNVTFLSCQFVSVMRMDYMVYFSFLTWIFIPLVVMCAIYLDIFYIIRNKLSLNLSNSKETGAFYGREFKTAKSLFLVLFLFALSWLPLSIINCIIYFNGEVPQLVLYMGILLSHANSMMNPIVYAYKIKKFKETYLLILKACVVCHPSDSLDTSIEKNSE

[7] = target: T3, Broad substrate specificity ATP-binding cassette transporter ABCG2 (Homo sapiens, UniProt Q9UNQ0); assay: Activation of human ABCG2-mediated ATPase activity preincubated for 2 mins followed by ATP addition and measured after 20 mins by colorimetric assay; how it was run: as §1
T3 sequence (Q9UNQ0 whole entry): T1 sequence (Q9UNQ0 whole entry)

ABCG2 [8] = target: T1, ABCG2; assay: Activation of human ABCG2-mediated ATPase activity preincubated for 2 mins followed by ATP addition at 2.5 uM and measured after 20 mins by colorimetric assay relative to control; conditions: read-out: Activity; how it was run: as §1
ABCG2 [9] = target: T1, ABCG2; assay: Activation of human ABCG2-mediated ATPase activity preincubated for 2 mins followed by ATP addition at 10 uM and measured after 20 mins by colorimetric assay relative to control; conditions: read-out: Activity; how it was run: as §1
ABCG2 [10] = target: T1, ABCG2; assay: Inhibition of human ABCG2 in human R5 cells assessed as inhibition of mitoxantrone efflux at 10 uM measured by flow cytometric analysis relative to control; format: cell-based; conditions: probe mitoxantrone
How it was run: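 HEK293 cells transfected with full-length ABCG2 (R-5) or empty pcDNA vector, grown in MEM with 10% FBS and 2 mg/ml G418. Cells incubated in IMDM with 5% FBS, 5 μM mitoxantrone (final) ± compound, 37°C for 45 min. Washed in cold IMDM, resuspended in cold PBS with 1% BSA, read by flow cytometry.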

ABCG2 [11] = target: T1, ABCG2; assay: Inhibition of human ABCG2-mediated ATPase activity preincubated for 2 mins followed by ATP addition at 2.5 uM and measured after 20 mins by colorimetric assay relative to control; how it was run: as §1

CNC(=O)C12CC1[C@@H](n1cnc3c(NCc4cccc(-n5cc(-c6ccc(F)c(F)c6)nn5)c4)nc(C#Cc4ccc(F)cc4F)nc31)[C@H](O)[C@@H]2O (single isomer, unassigned)
activity at 20 min, 2.5 µM (ABCG2 [1]): ≤ 30% | inhibition at 20 min, 10 µM (ABCG2 [2]): 57.1%

CNC(=O)C12CC1[C@@H](n1cnc3c(NCc4cccc(Cl)c4)nc(C#Cc4ccc(Cl)s4)nc31)[C@H](O)[C@@H]2O (single isomer, unassigned)
activity at 20 min (ABCG2 [3]): 97.5% | activity at 20 min (ABCG2 [4]): 92.9%

OCC12CC1[C@@H](n1cnc3c(NCc4cccc(-n5cc(-c6ccc(F)c(F)c6)nn5)c4)nc(C#Cc4ccc(F)c(F)c4)nc31)[C@H](O)[C@@H]2O (single isomer, unassigned)
activity at 20 min, 2.5 µM (ABCG2 [1]): ≤ 30% | activity at 20 min, 10 µM (ABCG2 [5]): ≤ 30%

CCCNc1nc(C#Cc2ccc(Cl)s2)nc2c1ncn2[C@@H]1C2CC2(C(=O)NC)[C@@H](O)[C@H]1O (single isomer, unassigned)
activity at 20 min (ABCG2 [3]): 77.9% | activity at 20 min (ABCG2 [4]): 40%

Oc1ccc(CCNC2=NC(C#Cc3ccc(Cl)s3)=NC3=NC=NC32)cc1O (stereo not given)
activity at 20 min, 0.1 µM (ABCG2 [6]): 95.9% | Ki (Adenosine receptor A3): ≥ 0.099 µM

CNC(=O)C12CC1[C@@H](n1cnc3c(NC)nc(C#Cc4ccc(Cl)s4)nc31)[C@H](O)[C@@H]2O (single isomer, unassigned)
activity at 20 min (ABCG2 [3]): 59.2%

CNc1nc(C#Cc2ccc(Cl)s2)nc2c1ncn2[C@@H]1C2CC2(C(=O)OC)[C@@H](O)[C@H]1O (single isomer, unassigned)
activity at 20 min (ABCG2 [3]): 89.1% | activity at 20 min (ABCG2 [4]): 79%

COc1ccc(CCNC2=NC(I)=NC3=NC=CC32)cc1O (stereo not given)
activity at 20 min, 0.1 µM (ABCG2 [6]): 79.6% | Ki (Adenosine receptor A3): ≥ 0.099 µM

CNC(=O)C12CC1[C@@H](n1cnc3c(NC4CC4c4ccc(F)c(F)c4)nc(C#Cc4cccc(F)c4)nc31)[C@H](O)[C@@H]2O (single isomer, unassigned)
EC50 [7]: 0.016 µM | activity at 20 min, 2.5 µM (ABCG2 [8]): 111% | activity at 20 min, 10 µM (ABCG2 [9]): 46.7% | inhibition at 10 µM (ABCG2 [10]): 100%

CNC(=O)C12CC1[C@@H](n1cnc3c(N[C@@H]4C[C@H]4c4ccc(F)c(F)c4)nc(C#Cc4cccc(F)c4)nc31)[C@H](O)[C@@H]2O (single isomer, unassigned)
EC50 [7]: 0.013 µM | activity at 20 min, 2.5 µM (ABCG2 [8]): 74.8% | inhibition at 10 µM (ABCG2 [10]): 97.4%

CNC(=O)C12CC1[C@@H](n1cnc3c(NCc4cccc(-n5cc(-c6ccc(F)c(F)c6)nn5)c4)nc(C#Cc4cc(F)cc(F)c4)nc31)[C@H](O)[C@@H]2O (single isomer, unassigned)
inhibition at 20 min, 2.5 µM (ABCG2 [11]): 44.7% | inhibition at 20 min, 10 µM (ABCG2 [2]): 49.4%

CNC(=O)C12CC1[C@@H](n1cnc3c(NCc4cccc(Cl)c4)nc(C#Cc4ccccc4)nc31)[C@H](O)[C@@H]2O (single isomer, unassigned)
activity at 20 min, 2.5 µM (ABCG2 [8]): 51.3% | activity at 20 min, 10 µM (ABCG2 [5]): ≤ 30%

COc1ccc(CCNC2=NC(C#Cc3ccc(Cl)s3)=NC3=NC=CC32)cc1O (stereo not given)
activity at 20 min, 0.1 µM (ABCG2 [6]): 104% | Ki (Adenosine receptor A3): ≥ 0.099 µM

OCC12CC1[C@@H](n1cnc3c(NCc4cccc(-n5cc(-c6ccc(F)c(F)c6)nn5)c4)nc(C#Cc4ccc(F)cc4)nc31)[C@H](O)[C@@H]2O (single isomer, unassigned)
activity at 20 min, 2.5 µM (ABCG2 [1]): ≤ 30% | activity at 20 min, 10 µM (ABCG2 [5]): ≤ 30%

CNC(=O)[C@H]1O[C@@H](n2cnc3c(NCc4cccc(I)c4)nc(Cl)nc32)[C@H](O)[C@@H]1O [NAMODENOSON]
EC50 [7]: 1.42 µM | activity at 20 min (ABCG2 [3]): 101% | activity at 20 min (ABCG2 [4]): 69.9%

Cn1cnc2c(NCCc3ccccc3)nc(C#Cc3ccc(Cl)s3)nc21
activity at 20 min, 0.1 µM (ABCG2 [6]): 92.1% | Ki (Adenosine receptor A3): ≥ 0.099 µM
